ChEMBL document CHEMBL4304789, “Design, Synthesis, and Biological Evaluation of 2,4-Imidazolinedione Derivatives as HDAC6 Isoform-Selective Inhibitors” (ACS Med Chem Lett, 2019)
pIC50: −log10 of the molar value. Calls of active or inactive are those of the source. The calls are words filed in the database; no cut-off is given here.

Legend:
Histone deacetylase 1 = Histone deacetylase 1 (Homo sapiens, UniProt Q13547); test: Inhibition of HDAC1 (unknown origin) using Ac-LeuGlyLys(Ac)-AMC as substrate preincubated for 5 mins followed by substrate addition and measured after 60 mins by fluorescence based assay
Histone deacetylase 1, sequence (Q13547 whole entry): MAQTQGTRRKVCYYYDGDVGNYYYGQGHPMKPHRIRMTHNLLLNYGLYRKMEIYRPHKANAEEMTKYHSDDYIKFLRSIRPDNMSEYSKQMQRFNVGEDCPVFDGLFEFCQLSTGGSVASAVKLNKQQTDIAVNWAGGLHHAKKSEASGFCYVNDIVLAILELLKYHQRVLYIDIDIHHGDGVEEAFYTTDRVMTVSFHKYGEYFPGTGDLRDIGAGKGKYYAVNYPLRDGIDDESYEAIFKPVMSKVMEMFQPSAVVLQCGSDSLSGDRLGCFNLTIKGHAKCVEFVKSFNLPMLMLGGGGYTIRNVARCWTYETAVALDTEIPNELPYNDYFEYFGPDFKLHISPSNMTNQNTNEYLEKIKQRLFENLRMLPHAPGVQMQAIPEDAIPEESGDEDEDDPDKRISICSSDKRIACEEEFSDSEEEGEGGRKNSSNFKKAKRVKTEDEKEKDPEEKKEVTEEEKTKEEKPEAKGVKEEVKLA

Histone deacetylase 4 = Histone deacetylase 4 (Homo sapiens, UniProt P56524); test: Inhibition of HDAC4 (unknown origin) using Ac-LeuGlyLys(tfa)-AMC as substrate preincubated for 5 mins followed by substrate addition and measured after 60 mins by fluorescence based assay
Histone deacetylase 4, sequence (P56524 whole entry): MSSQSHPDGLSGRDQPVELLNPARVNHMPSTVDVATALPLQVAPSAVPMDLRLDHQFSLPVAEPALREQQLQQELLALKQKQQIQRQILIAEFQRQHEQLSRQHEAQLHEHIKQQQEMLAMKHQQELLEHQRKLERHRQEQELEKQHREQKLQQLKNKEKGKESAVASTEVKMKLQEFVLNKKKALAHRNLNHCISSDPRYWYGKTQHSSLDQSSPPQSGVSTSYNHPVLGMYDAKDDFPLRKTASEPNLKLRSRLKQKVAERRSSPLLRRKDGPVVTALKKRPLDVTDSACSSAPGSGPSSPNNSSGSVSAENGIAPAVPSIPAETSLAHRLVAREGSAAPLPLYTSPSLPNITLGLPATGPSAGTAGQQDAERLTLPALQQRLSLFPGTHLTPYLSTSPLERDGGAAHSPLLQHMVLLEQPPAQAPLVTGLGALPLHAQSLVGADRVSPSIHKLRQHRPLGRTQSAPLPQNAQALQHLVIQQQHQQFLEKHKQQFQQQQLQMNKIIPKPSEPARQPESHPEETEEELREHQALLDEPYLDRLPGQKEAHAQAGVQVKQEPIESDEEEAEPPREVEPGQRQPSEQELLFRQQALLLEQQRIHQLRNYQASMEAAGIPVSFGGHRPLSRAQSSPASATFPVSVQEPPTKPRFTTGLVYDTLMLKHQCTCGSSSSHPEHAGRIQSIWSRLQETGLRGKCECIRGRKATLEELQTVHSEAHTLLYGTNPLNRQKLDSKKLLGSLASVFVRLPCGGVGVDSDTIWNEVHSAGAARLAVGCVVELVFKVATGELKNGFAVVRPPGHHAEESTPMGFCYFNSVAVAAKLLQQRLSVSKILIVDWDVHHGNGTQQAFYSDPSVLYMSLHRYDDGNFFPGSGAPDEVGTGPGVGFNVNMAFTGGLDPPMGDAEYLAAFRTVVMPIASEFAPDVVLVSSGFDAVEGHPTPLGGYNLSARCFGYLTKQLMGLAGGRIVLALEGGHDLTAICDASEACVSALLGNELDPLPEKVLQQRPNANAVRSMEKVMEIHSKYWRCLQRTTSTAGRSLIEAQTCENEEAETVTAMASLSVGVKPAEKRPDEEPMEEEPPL

Histone deacetylase 5 = Histone deacetylase 5 (Homo sapiens, UniProt Q9UQL6); test: Inhibition of HDAC5 (unknown origin) using Ac-LeuGlyLys(tfa)-AMC as substrate preincubated for 5 mins followed by substrate addition and measured after 60 mins by fluorescence based assay
Histone deacetylase 5, sequence (Q9UQL6 whole entry): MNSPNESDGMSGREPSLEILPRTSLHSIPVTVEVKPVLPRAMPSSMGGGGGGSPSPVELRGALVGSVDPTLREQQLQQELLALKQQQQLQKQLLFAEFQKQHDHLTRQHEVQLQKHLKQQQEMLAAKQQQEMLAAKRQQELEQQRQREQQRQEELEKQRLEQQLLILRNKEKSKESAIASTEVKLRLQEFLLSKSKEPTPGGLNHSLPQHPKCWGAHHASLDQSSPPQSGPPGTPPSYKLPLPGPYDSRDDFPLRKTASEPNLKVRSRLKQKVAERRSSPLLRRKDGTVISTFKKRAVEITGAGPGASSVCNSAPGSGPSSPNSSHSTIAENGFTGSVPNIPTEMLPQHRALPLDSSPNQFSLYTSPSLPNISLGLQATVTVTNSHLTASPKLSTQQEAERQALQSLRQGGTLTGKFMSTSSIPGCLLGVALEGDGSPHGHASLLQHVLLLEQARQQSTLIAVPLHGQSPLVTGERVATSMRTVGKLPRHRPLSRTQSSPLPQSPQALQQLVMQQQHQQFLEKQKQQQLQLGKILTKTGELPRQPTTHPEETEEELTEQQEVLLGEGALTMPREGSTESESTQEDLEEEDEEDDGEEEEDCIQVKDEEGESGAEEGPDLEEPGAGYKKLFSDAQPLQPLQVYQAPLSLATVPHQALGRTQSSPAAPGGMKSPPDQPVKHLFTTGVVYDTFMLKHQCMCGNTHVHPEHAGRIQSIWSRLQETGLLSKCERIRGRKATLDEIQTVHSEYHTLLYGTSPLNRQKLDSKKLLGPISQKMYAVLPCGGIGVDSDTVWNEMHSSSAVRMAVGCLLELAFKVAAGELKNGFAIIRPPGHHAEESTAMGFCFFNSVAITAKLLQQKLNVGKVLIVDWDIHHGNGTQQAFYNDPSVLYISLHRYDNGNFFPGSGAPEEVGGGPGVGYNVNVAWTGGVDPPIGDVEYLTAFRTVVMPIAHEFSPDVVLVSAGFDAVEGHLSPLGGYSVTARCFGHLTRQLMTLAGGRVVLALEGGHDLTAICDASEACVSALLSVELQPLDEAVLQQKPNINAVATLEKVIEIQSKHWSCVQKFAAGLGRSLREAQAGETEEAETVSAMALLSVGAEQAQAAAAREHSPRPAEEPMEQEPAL

Histone deacetylase 7 = molecular target: T1, Histone deacetylase 7 (Homo sapiens, UniProt Q8WUI4); test: Inhibition of HDAC7 (unknown origin) using Ac-LeuGlyLys(tfa)-AMC as substrate preincubated for 5 mins followed by substrate addition and measured after 60 mins by fluorescence based assay
T1 sequence (Q8WUI4 whole entry): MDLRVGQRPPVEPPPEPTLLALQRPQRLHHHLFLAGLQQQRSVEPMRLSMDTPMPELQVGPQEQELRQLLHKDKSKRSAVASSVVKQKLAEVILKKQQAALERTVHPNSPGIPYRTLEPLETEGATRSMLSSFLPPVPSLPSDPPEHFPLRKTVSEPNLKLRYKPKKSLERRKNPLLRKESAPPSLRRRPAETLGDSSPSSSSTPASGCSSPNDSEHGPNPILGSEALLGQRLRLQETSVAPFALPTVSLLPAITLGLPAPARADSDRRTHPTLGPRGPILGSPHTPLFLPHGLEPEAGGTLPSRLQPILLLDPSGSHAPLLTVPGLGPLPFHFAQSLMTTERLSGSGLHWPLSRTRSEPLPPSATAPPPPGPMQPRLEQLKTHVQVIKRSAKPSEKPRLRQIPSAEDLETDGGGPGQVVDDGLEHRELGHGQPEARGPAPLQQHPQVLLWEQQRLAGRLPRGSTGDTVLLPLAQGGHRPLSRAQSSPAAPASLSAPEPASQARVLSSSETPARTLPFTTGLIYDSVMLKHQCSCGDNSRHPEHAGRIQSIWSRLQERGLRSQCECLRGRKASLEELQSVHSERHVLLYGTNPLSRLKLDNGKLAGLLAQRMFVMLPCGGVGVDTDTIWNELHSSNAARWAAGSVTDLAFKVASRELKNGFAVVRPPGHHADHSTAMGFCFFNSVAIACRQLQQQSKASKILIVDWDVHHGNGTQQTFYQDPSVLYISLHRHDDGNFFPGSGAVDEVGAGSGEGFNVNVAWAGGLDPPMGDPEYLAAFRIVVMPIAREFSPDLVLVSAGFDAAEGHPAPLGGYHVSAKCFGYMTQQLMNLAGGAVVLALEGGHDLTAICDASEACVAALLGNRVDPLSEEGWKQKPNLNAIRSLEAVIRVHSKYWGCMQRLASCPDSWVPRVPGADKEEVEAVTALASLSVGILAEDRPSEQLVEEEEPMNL

Histone deacetylase 8 = molecular target: T2, Histone deacetylase 8 (Homo sapiens, UniProt Q9BY41); test: Inhibition of HDAC8 (unknown origin) using Ac-LeuGlyLys(tfa)-AMC as substrate preincubated for 5 mins followed by substrate addition and measured after 60 mins by fluorescence based assay
T2 sequence (Q9BY41 whole entry): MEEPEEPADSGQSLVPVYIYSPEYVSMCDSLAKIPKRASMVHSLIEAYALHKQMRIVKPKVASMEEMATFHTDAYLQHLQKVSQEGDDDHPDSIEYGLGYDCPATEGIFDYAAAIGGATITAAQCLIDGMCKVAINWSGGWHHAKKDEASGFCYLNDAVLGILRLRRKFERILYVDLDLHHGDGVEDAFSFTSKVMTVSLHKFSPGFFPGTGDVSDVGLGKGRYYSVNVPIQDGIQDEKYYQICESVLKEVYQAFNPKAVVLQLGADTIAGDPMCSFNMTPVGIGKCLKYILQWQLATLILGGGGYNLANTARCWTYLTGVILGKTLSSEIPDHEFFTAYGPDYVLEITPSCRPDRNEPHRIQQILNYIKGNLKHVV

HCT-116 = test: Antiproliferative activity against human HCT116 cells incubated for 48 hrs by MTT assay; type: functional, cell-based; conditions: HCT-116, 48 h
HL-60 [1] = test: Induction of cell cycle arrest in human HL60 cells assessed as accumulation of cells at subG1 phase at 0.25 to 0.45 uM incubated for 48 hrs by PI staining based flow cytometric analysis; type: functional
Summary of the method: (§1)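 PI staining of HL-60 cells, with DMSO-treated cells as control, used to read cell-cycle phase distribution including G1 and subG1 fractions. Mean ± SD of at least three independent experiments.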

HL-60 [2] = test: Induction of cell cycle arrest in human HL60 cells assessed as accumulation of cells at G1 phase at 0.25 to 0.45 uM incubated for 48 hrs by PI staining based flow cytometric analysis; type: functional; summary of the method: as §1
HL-60 [3] = test: Induction of apoptosis in human in human HL60 cells assessed as increase in caspase 3 activation at 0.25 to 0.75 uM using […] as substrate preincubated for 24 to 48 hrs followed by substrate addition and measured after 1.5 hrs by fluorescence based assay; type: functional, cell-based
Summary of the method: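 HL-60 cells exposed to 0.25, 0.45 and 0.75 μM for 24 and 48 h, with untreated cells as control; activated caspase 3 measured. Mean ± SD of at least three independent experiments; significance versus untreated control set at p < 0.05.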

Homo sapiens [4] = organism: Homo sapiens; test: Selectivity ratio of IC50 for HDAC1 (unknown origin) to IC50 for HDAC6 (unknown origin)
Summary of the method: (§2)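 Each isoform's IC50 comes from a dose–effect curve in an HDAC isoform inhibition panel, with replicates n ≥ 2. The ratio is that isoform's IC50 divided by the HDAC6 IC50.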

Homo sapiens [5] = organism: Homo sapiens; test: Selectivity ratio of IC50 for HDAC2 (unknown origin) to IC50 for HDAC6 (unknown origin); summary of the method: as §2
Homo sapiens [6] = organism: Homo sapiens; test: Selectivity ratio of IC50 for HDAC3 (unknown origin) to IC50 for HDAC6 (unknown origin); summary of the method: as §2
Homo sapiens [7] = organism: Homo sapiens; test: Selectivity ratio of IC50 for HDAC4 (unknown origin) to IC50 for HDAC6 (unknown origin); summary of the method: as §2
Homo sapiens [8] = organism: Homo sapiens; test: Selectivity ratio of IC50 for HDAC7 (unknown origin) to IC50 for HDAC6 (unknown origin); summary of the method: as §2
Homo sapiens [9] = organism: Homo sapiens; test: Selectivity ratio of IC50 for HDAC8 (unknown origin) to IC50 for HDAC6 (unknown origin); summary of the method: as §2
Homo sapiens [10] = organism: Homo sapiens; test: Selectivity ratio of IC50 for HDAC9 (unknown origin) to IC50 for HDAC6 (unknown origin); summary of the method: as §2
Homo sapiens [11] = organism: Homo sapiens; test: Selectivity ratio of IC50 for HDAC11 (unknown origin) to IC50 for HDAC6 (unknown origin); summary of the method: as §2
[12] = molecular target: Histone deacetylase (Homo sapiens) (UniProt Q13547+O15379+Q9UBN7+Q92769+Q9UQL6+Q8WUI4+Q9BY41+Q96DB2+P56524+Q9UKV0+Q969S8); conditions: at 0.08 to 1.6 µM

Row | pIC50 (Histone deacetylase 1) | pIC50 (Histone deacetylase 4) | pIC50 (Histone deacetylase 5) | pIC50 (Histone deacetylase 7) | pIC50 (Histone deacetylase 8) | pIC50 (HCT-116) | Ratio IC50 (Homo sapiens [4]) | Ratio IC50 (Homo sapiens [5]) | Ratio IC50 (Homo sapiens [6]) | Ratio IC50 (Homo sapiens [7]) | Ratio IC50 (Homo sapiens [8]) | Ratio IC50 (Homo sapiens [9]) | Ratio IC50 (Homo sapiens [10]) | Ratio IC50 (Homo sapiens [11]) | inhibition [12] | SMILES | Activity (HL-60 [1]) | Activity (HL-60 [2]) | Activity (HL-60 [3])
1 | 6.71 | < 4.00 | 5.34 | 5.22 | 5.17 | 5.90 |  |  |  |  |  |  |  |  |  | O=C(CCC1C(=O)N(c2ccc(Cl)cc2)C(=O)N1Cc1ccc(Br)cc1)Nc1ccc(C(=O)NO)cc1 (configuration not stated) | Active | Active | 
2 | 6.95 | 4.57 | 5.34 | 5.06 | 5.44 | 5.65 |  |  |  |  |  |  |  |  |  | O=C(CCC1C(=O)N(c2ccc(Cl)cc2)C(=O)N1Cc1ccccc1)Nc1ccc(C(=O)NO)cc1 (configuration not stated) |  |  | 
3 | 6.02 | < 4.00 | 4.83 | < 4.00 | < 4.00 | 6.08 | 218 | 63 | 53 | > 20000 | > 20000 | > 20000 | > 20000 | > 20000 | Active | Cc1ccc(CN2C(=O)N(c3ccc(Cl)cc3)C(=O)C2CCC(=O)Nc2ccc(C(=O)NO)cc2)cc1 (configuration not stated) | Active | Active | Active
